# Efflux pump mplx: blocks antifungal efflux pumps in multiplex yeast assay. S. cerevisiae Candida pump triplex, Nile Red efflux. inhibition, % at 10 µM. hit rate 0.44% among 330,000;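 active means plate passing quality check with inhibition over a set limit, or well fluorescence over plate mean plus 4 SD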;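 further: Nile Red retained in pooled yeast measured as flow cytometry median fluorescence; 0% = buffer negative control and 100% = Enniatin B positive control; higher means more Nile Red kept so more efflux inhibition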
# GalR3 antagonist: human GalR3 antagonism; O60755; HEK293 GalR3-CNG cAMP membrane potential fluorescence; galR3 body fused to GalR1 C-terminus; inhibition, % at 3 µM; hit rate 0.44% among 360,000;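 active means inhibition above the screen-wide average plus 3 SD, cut at about 13% in these data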;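 further: forskolin and galanin both at EC90 stimulate the cells; cAMP rise reported by CNG channel membrane potential dye signal; 0% = forskolin plus galanin with DMSO and 100% = forskolin alone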
# Target sequence (O60755 1-299 limits assumed): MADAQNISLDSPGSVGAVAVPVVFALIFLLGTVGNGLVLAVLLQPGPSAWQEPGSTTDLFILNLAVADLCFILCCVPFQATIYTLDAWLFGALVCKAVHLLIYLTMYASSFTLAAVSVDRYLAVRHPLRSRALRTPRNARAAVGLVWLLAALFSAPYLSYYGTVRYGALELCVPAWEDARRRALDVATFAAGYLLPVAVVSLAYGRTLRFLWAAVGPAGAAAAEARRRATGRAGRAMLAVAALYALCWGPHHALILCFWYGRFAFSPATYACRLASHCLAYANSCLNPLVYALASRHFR
# MC4R antag cAMP: blocks human MC4R cAMP signaling; hit rate 0.48% among 360,000; inhibition, % at 6.5 µM; P32245; MC4R-expressing cells, MTII-stimulated cAMP, LANCE TR-FRET;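 active means inhibition above its plate's cutoff, the mean of tested wells on that plate plus 3 SD, cut at about 29% in these data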;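 further: 0% = Melanotan II alone and 100% = Melanotan II plus saturating MCL0020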
#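 system = U2OS cells with stable human MC4R expression | also added = Melanotan II challenge after compound preincubation | dosing = one concentration, 6.5 µM nominal | incubation = compound 30 min, challenge 1 h, detection 1 h | measured by = TR-FRET with Eu-cAMP and labeled anti-cAMP, 671 nm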
# Calb FLC: affects C. albicans growth with fluconazole. C. albicans CaCi-2 (fluconazole-resistant clinical isolate) + fluconazole, Alamar Blue growth, 48 h. growth inhibition, % (concentration not given with the values). hit rate 0.57% among 300,000. AID 1979;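 active means growth inhibition above about 58% in most replicates, limit read from the data, passing the limit was not always enough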;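 further: all wells also contain fluconazole at 8 µg/ml as a sub-toxic cotreatment; 0% = median of DMSO wells and 100% = median of geldanamycin control wells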
# MC4R barr agon: human MC4R agonism via beta-arrestin. U2OS MC4R beta-arrestin complementation, luminescence; percent of melanotan II response, DMSO zero. activation, % at 8.9 µM. hit rate 0.98% among 360,000;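 active means activation above a per-plate cutoff, the mean activation of sample wells on that plate plus 3 SD, cut at about 8% in these data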
# H9c2 TAG inh: inhibitors of triacylglycerol accumulation; inhibition, % at 12.5 µM; H9c2 cells, Nile Red lipid (TAG) fluorescence; cells loaded with 200 µM oleic acid; hit rate 0.66% among 230,000;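 active means pattern-corrected inhibition of lipid staining of at least 50% with the nuclear-stain viability signal not falling by more than 50%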;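 further: 0% = DMSO wells and 100% = triacsin C control wells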
# Cmpd fluor yeast: flagged as fluorescent in efflux inhibitor counter-screen; shares compounds with Efflux pump mplx; S. cerevisiae AD/pABC3, compound fluorescence, flow cytometry; fluorescence ratio to DMSO, % at 10 µM; hit rate 4% among 1,700; AID 588517;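 active means fluorescence ratio to DMSO above its plate's cutoff, the plate mean ratio plus 5 SD, cut at about 210% in these data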;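 further: unstained yeast with no Nile Red so the signal is compound autofluorescence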
# Mdr1 pump inh: inhibitors of Candida albicans Mdr1 efflux pump | shares compounds with Efflux pump mplx | S. cerevisiae AD/CaMDR1, Nile Red efflux, flow cytometry | inhibition, % at 10 µM | hit rate 1% among 1,700; in the data active means inhibition above about 26%;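 further: 0% = DMSO vehicle and 100% = reference inhibitor; higher means more Nile Red retained so more efflux inhibition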
# CaCdr2 efflux inh: Candida Cdr2 efflux pump inhibition | shares compounds with Efflux pump mplx | S. cerevisiae AD/CaCDR2, Nile Red retention, flow cytometry | Nile Red retention ratio vs DMSO, % at 10 µM | hit rate 4% among 1,700 | AID 588520; in the data active means Nile Red retention ratio vs DMSO above about 190%;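 further: higher ratio means more blocking of Cdr2 efflux of the dye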
# Cdr1 pump inh: Candida Cdr1 efflux pump inhibition. S. cerevisiae AD/CaCDR1, Nile Red efflux, flow cytometry. shares compounds with Efflux pump mplx. AID 588522. hit rate 1% among 1,700. inhibition, % at 10 µM;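 active means inhibition above the screen-wide mean plus twice its standard deviation, cut at about 32% in these data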
# Starred values were filed as active, the others as inactive; . = no result given. Only some compounds are listed: those with a hit (about 2.9% of all), similar ones and a draw of the others.
SMILES,Efflux pump mplx,GalR3 antagonist,MC4R antag cAMP,Calb FLC,MC4R barr agon,H9c2 TAG inh,Cmpd fluor yeast,Mdr1 pump inh,CaCdr2 efflux inh,Cdr1 pump inh
CC(NC(=O)CCC(=O)NC(C)c1ccccc1)c1ccccc1 (configuration not stated),0,-2,-5,-11,0,.,.,.,.,.
CCCCNC(=O)C1c2ccccc2OCC(=O)N1CCc1ccc(OC)c(OC)c1 (configuration not stated),.,-5,.,.,.,.,.,.,.,.
O=C(CN1CCN(Cc2ccccc2Cl)CC1)N=Nc1c(O)[nH]c2ccccc12,13*,-3,3,3,-3,.,107,0,99,0
Cc1occc1C(=O)NNC(=O)c1ccccc1F,1.1*,-5,1,-2,1,2,105,0,104,0
COc1ccccc1Cn1c(=O)c2ccccc2n2c(SCC(=O)N3CCCCC3)nnc12,1.6*,0,1,-16,0,.,111,0,110,0
CC(C)(C)NC(=O)c1nc2nc(-c3ccccc3)cc(C(F)(F)F)n2n1,8.2*,3,-1,25,-1,.,103,0,98,0
C[C@H](CO)N1C[C@H](C)[C@@H](CN(C)S(=O)(=O)c2ccccc2)Oc2c(NC(=O)Nc3ccccc3)cccc2C1=O,1,-4,9,.,-3,10,100,0,106,0
Cc1c(C(=O)O)oc2ccc(S(=O)(=O)NC3CCCCCCC3)cc12,1.0*,1,7,-10,0,.,100,0,96,0
O=C1N=C(N2CCN(c3ccccc3)CC2)S/C1=C\c1ccco1,0,-3,-7,-9,4,.,.,.,.,.
CCOC(=O)[C@]12CCC=C1N(Cc1ccc(Cl)cc1Cl)C(=O)[C@H](CC(=O)NCC1CCCCC1)C2,.,-5,.,.,.,.,.,.,.,.
CC1(C)OC(=O)C2=C(CC(CCc3ccccc3)OC2c2ccc(Cl)c(Cl)c2)O1 (configuration not stated),.,-4,.,.,.,.,.,.,.,.
CCC1=C(OC(=O)N(CC)CC)N2C(=O)OC(=NCCc3c[nH]c4ccccc34)[C@]2(Cc2ccccc2)[C@H]2C1=CC[C@H]1C(=O)N(C)C(=O)[C@H]12,96*,-8,9,56,-1,47,112,39*,125,1
CCOc1ccc(S(=O)(=O)N2CCCCCC2)cc1,9.8*,5,-7,0,-1,.,108,0,100,0
O=C(O)/C=C\C(=O)Nc1ccc(Oc2ccccc2)cc1,0,-2,3,7,-1,-14,.,.,.,.
CC(C)n1c(N2CCN(CC(=O)NCc3cccs3)CC2)nc2ccccc21,1.5*,-3,9,7,-2,-42,105,0,76,0
COc1ccc(Br)cc1CN(C)C(=O)c1ccccc1SCC(=O)N1CCCC1,.,-6,-4,.,-1,6,.,.,.,.
O=C(c1ccccc1)C1Oc2ccccc2C2CC(c3cccs3)=NN12 (configuration not stated),1.5*,-7,7,1,0,-29,120,0,117,0
COc1cc(OC)cc(C(=O)Nc2ccc(-c3nc4ccccc4o3)cc2)c1,0,-6,5,-5,7,20,.,.,.,.
CCc1ccc2[nH]c(O)c(N=Nc3nc(-c4ccccc4)cs3)c2c1,0.9*,-2,-4,7,-4,3,105,0,91,0

# Screening results from PubChem.
